Measurements taken from ChEMBL document CHEMBL1143109, “Discovery of novel orally active ureido NPY Y5 receptor antagonists” (Bioorg Med Chem Lett, 2008).

Biological target: T1, Neuropeptide Y receptor type 5 (Rattus norvegicus) (UniProt Q63634)
T1 sequence (whole entry): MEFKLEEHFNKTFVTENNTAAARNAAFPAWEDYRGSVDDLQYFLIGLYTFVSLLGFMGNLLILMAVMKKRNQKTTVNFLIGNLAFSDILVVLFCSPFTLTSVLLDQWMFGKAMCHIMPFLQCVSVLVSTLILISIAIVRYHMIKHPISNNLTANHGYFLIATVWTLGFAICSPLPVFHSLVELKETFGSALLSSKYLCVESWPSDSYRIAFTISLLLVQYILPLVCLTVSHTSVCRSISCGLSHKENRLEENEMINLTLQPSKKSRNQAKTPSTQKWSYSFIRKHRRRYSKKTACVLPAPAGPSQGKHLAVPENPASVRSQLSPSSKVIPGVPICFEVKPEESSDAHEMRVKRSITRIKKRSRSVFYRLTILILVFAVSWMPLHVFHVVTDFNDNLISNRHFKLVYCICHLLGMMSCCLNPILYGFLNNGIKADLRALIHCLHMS
Assay: Antagonist activity at rat NPY Y5 receptor expressed in HEK293 cells assessed as inhibition of forskolin-stimulated cAMP production
Assay type: functional, cell-based
Conditions: not given
Outline: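 HEK293 cells expressing rat NPY Y5 receptor. Functional antagonism measured as the ability to overcome NPY inhibition of forskolin-stimulated cAMP production; reported as Kb.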

For `CN(C(=O)Nc1ccc(-c2cc(F)cc(F)c2)cc1)C1CCN(S(C)(=O)=O)CC1`, the Kb was 0.4 nM.

System: Rattus norvegicus
Assay: Blockade of D-Trp[34]-NPY-induced food intake in po dosed rat
Assay type: functional
Conditions: not given

`CN(C(=O)Nc1ccc(-c2cc(F)cc(F)c2)cc1)C1CCN(S(C)(=O)=O)CC1` gave an ED50 of 0.4 mg/kg.

Biological target: Neuropeptide Y receptor type 5 (Homo sapiens, UniProt Q15761)
Assay: Displacement of [125]PYY from human chimeric NPY Y5 receptor expressed in CHOK1 cells
Assay type: cell-based
Conditions: cho-k1
Outline: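 Binding to human chimeric Y5 receptor expressed in CHO-K1 cells; Ki values are the average of two determinations.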

Neuropeptide Y receptor type 5, sequence (Q15761 whole entry, looked up): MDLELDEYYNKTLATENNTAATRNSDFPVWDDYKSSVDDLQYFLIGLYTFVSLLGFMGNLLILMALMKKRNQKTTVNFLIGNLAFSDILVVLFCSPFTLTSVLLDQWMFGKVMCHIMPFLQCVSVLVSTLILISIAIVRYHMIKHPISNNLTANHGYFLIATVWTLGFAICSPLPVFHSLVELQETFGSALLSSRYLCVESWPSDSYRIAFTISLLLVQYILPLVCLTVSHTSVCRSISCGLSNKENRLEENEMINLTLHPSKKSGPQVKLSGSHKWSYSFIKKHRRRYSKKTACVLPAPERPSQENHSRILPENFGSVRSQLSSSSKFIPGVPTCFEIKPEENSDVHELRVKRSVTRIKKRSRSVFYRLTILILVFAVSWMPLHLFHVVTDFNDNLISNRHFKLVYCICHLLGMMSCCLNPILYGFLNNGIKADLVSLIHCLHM

First: CCC(=O)N1CCC(N(C)C(=O)N[C@H]2CC[C@H](c3cc(F)cc(F)c3)CC2)CC1
Second: CCCC(=O)N1CCC(N(C)C(=O)N[C@H]2CC[C@H](c3cc(F)cc(F)c3)CC2)CC1 (stereo in doubt; 21h)
The Ki of the first is 1.6-fold lower: 1.5 nM for the first, 2.4 nM for the second.

Going from `CC(C)C(=O)N1CCC(N(C)C(=O)NC2CCN(c3cc(F)cc(F)c3)CC2)CC1` to `CC(=O)N1CCC(N(C)C(=O)NC2CCN(c3cc(F)cc(F)c3)CC2)CC1`, the Ki rises from 2.6 nM to 7.4 nM (2.8-fold). The first binds more tightly here.

`CN(C(=O)NC1CCN(c2cccc(Cl)c2)CC1)C1CCN(S(C)(=O)=O)CC1` and `CN(C(=O)NC1CCN(c2cccc(Br)c2)CC1)C1CCN(S(C)(=O)=O)CC1` are within 1.5-fold of each other in Ki: 13 nM for the first, 8.8 nM for the second.

`CN(C(=O)NC1CCN(c2cccc(C#N)c2)CC1)C1CCN(S(C)(=O)=O)CC1` and `Cc1cccc(N2CCC(NC(=O)N(C)C3CCN(S(C)(=O)=O)CC3)CC2)c1` are within 1.5-fold of each other in Ki: 27 nM for the first, 20 nM for the second.

Going from `CN(C(=O)NC1CCN(c2ccccc2)CC1)C1CCN(S(C)(=O)=O)CC1` to `CN(C(=O)NC1CCN(c2ccccc2F)CC1)C1CCN(S(C)(=O)=O)CC1`, the Ki falls from 303 nM to 88 nM (3.4-fold).

Going from `CN(C(=O)N[C@H]1CC[C@H](c2cc(F)cc(F)c2)CC1)C1CCN(S(C)(=O)=O)CC1` to `CCS(=O)(=O)N1CCC(N(C)C(=O)N[C@H]2CC[C@H](c3cc(F)cc(F)c3)CC2)CC1`, the Ki falls from 1.2 nM to 0.75 nM (1.6-fold).

`CCS(=O)(=O)N1CCC(N(C)C(=O)NC2CCN(c3cc(F)cc(F)c3)CC2)CC1` and `CCCS(=O)(=O)N1CCC(N(C)C(=O)NC2CCN(c3cc(F)cc(F)c3)CC2)CC1` are within 1.5-fold of each other in Ki: 2.8 nM for the first, 3.4 nM for the second.

First: CN(C(=O)N[C@H]1CC[C@@H](c2ccccc2)CC1)C1CCN(S(C)(=O)=O)CC1
Second: CN(C(=O)N[C@H]1CC[C@H](c2ccccc2)CC1)C1CCN(S(C)(=O)=O)CC1
The Ki of the first is 9.6-fold higher: 500 nM for the first, 52 nM for the second.

Going from `CN(C(=O)NC1CCN(c2ccc(F)c(F)c2)CC1)C1CCN(S(C)(=O)=O)CC1` to `CN(C(=O)NC1CCN(c2ccc(F)c(Cl)c2)CC1)C1CCN(S(C)(=O)=O)CC1`, the Ki falls from 312 nM to 160 nM (1.9-fold). The second binds more tightly here.

Compared with `CC(=O)c1cccc(N2CCC(NC(=O)N(C)C3CCN(S(C)(=O)=O)CC3)CC2)c1`, `CN(C(=O)NC1CCN(c2cccc(F)c2)CC1)C1CCN(S(C)(=O)=O)CC1` is 4.7-fold lower in Ki: 164 nM for the first, 35 nM for the second.

Going from `CN(C(=O)NC1CCN(c2ccc(F)cc2)CC1)C1CCN(S(C)(=O)=O)CC1` to `CN(C(=O)NC1CCN(c2ccc(Cl)cc2)CC1)C1CCN(S(C)(=O)=O)CC1`, the Ki falls from 799 nM to 130 nM (6.1-fold). The second binds more tightly here.

Going from `CN(C(=O)NC1CCN(c2ccc(Br)cc2)CC1)C1CCN(S(C)(=O)=O)CC1` to `COc1cccc(N2CCC(NC(=O)N(C)C3CCN(S(C)(=O)=O)CC3)CC2)c1`, the Ki falls from 819 nM to 311 nM (2.6-fold). The second binds more tightly here.

Going from `CN(C(=O)NC1CCN(c2cc(Cl)cc(Cl)c2)CC1)C1CCN(S(C)(=O)=O)CC1` to `CN(C(=O)NC1CCN(c2ccc(Cl)c(Cl)c2)CC1)C1CCN(S(C)(=O)=O)CC1`, the Ki rises from 1.1 nM to 48 nM (44-fold). The first binds more tightly here.

Going from `Cc1ccccc1N1CCC(NC(=O)N(C)C2CCN(S(C)(=O)=O)CC2)CC1` to `CN(C(=O)NC1CCN(c2cccnc2)CC1)C1CCN(S(C)(=O)=O)CC1`, the Ki rises from 52 nM to 405 nM (7.8-fold). The first binds more tightly here.

Going from `CC(=O)N1CCC(N(C)C(=O)N[C@H]2CC[C@@H](c3ccccc3)CC2)CC1` to `CC(=O)N1CCC(N(C)C(=O)N[C@H]2CC[C@H](c3ccccc3)CC2)CC1`, the Ki falls from over 1000 nM to 59 nM.

Going from `CCCC(=O)N1CCC(N(C)C(=O)N[C@H]2CC[C@H](c3cc(F)cc(F)c3)CC2)CC1` (stereo in doubt; 21e) to `CCCC(=O)N1CCC(N(C)C(=O)NC2CCN(c3cc(F)cc(F)c3)CC2)CC1`, the Ki rises from 2 nM to 5.9 nM (3-fold). The first binds more tightly here.

Compared with `CCC(=O)N1CCC(N(C)C(=O)NC2CCN(c3cc(F)cc(F)c3)CC2)CC1`, `CN(C(=O)NC1CCN(c2cc(F)cc(F)c2)CC1)C1CCN(S(C)(=O)=O)CC1` is 2-fold lower in Ki: 6.3 nM for the first, 3.2 nM for the second.

Going from `CC(C)S(=O)(=O)N1CCC(N(C)C(=O)NC2CCN(c3cc(F)cc(F)c3)CC2)CC1` to `CN(C(=O)Nc1ccc(-c2cc(F)cc(F)c2)cc1)C1CCN(S(C)(=O)=O)CC1`, the Ki falls from 3.2 nM to 0.4 nM (8-fold).
